The list is not random: actives were taken first. Their share in the collection is about 2.6%.
esBAF inh – SWI/SNF esBAF complex inhibition; reporter increase, % at 12.5 µM; mouse ES cells, Bmi1-luciferase knock-in reporter, 24 h; 100% = twice the neutral-well signal; hit rate 2% among 350,000; AID 602393; in the data active means activation above about 40%; inconclusive means no clear call, values can overlap the other calls;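 further: 0% = median of the plate's neutral control wells and 100% = double that signal; a rise in the Bmi1 reporter signal indicates esBAF inhibition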
SMARCA2 activ – activators of SMARCA2 function; activation, % at 9.1 µM; MG213 cells, MMTV-luciferase reporter, dexamethasone, overnight; hit rate 1% among 370,000; in the data active means activation above about 7.8%;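 further: 0% = vehicle wells and 100% = reference activator wells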
ARFGAP1 inhibitor – inhibitors of rat ARFGAP1; Q62848; Arfgap1-stimulated ARF1 GTP hydrolysis, GDP FP detection; inhibition, % at 16.5 µM; hit rate 0.26% among 360,000;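 active means inhibition above a per-plate limit, mean inhibition of low control wells plus 3 SD, cut at about 25% in these data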;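 further: 0% = DMSO wells with enzyme and 100% = wells lacking Arfgap1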
Target sequence (Q62848 1-136 limits assumed): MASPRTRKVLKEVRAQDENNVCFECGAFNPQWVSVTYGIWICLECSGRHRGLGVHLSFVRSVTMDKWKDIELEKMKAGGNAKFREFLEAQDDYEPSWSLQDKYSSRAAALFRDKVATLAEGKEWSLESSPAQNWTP
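Material: rat Arfgap1 GAP domain (His6, aa 1-136), purified enzyme. Also added: human ARF1(Δ1-17)-GTP substrate. Compound dosing: 16.5 µM single point, 1.26% DMSO. Timing: enzyme reaction 120 min at 25 °C after 20 min preincubation. Signal: GDP detection by fluorescence polarization. Read-out basis: percent inhibition of GAP-stimulated GDP formation, scaled between DMSO and no-Arfgap1 medians.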
ASAP1 inh – blocks human ASAP1-stimulated Arf1 GTP hydrolysis; Q9ULH1; GDP FP detection; inhibition, % at 16.5 µM; hit rate 0.19% among 360,000; AID 624377; in the data active means inhibition above about 25%;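 further: 0% = vehicle with enzyme and substrate and 100% = no enzyme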
Target sequence (Q9ULH1 325-724 limits assumed): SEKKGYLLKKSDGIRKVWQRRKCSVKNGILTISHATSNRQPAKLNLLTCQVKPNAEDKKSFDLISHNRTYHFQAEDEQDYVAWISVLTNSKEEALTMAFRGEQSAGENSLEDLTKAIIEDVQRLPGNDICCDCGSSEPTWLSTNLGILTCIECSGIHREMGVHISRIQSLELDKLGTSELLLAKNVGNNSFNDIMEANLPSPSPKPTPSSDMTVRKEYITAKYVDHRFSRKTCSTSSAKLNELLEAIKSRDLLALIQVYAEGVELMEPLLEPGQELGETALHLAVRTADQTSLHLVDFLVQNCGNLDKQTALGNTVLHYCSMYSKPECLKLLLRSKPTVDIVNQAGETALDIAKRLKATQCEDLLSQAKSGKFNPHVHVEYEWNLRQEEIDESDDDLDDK
esBAF Ring1 qPCR – de-represses Ring1 in mouse ESCs, confirming esBAF inhibition | shares compounds with esBAF inh | AID 743176 | 550 tested, under 10 active | fold change at 33 µM | mouse ESC E14, Ring1 mRNA RT-qPCR fold change;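 active means Ring1 gene expression raised more than 2-fold over untreated cells in both replicates at either tested dose; inconclusive means only one replicate above 2-fold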;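 further: Ring1 transcript normalised to actin housekeeping signal by TaqMan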
Fgf4 repress – represses Fgf4 in mouse ESCs, confirming esBAF inhibition; shares compounds with esBAF inh; mouse ESC E14, Fgf4 mRNA qPCR fold change; stronger effect = lower value; Fgf4 expression fold change at 33 µM; hit rate 4% among 550;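 active means Fgf4 expression under 0.8 fold of control in both repeat measurements at one or both tested doses; inconclusive means under 0.8 fold in just a single repeat measurement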;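 further: Fgf4 transcript normalised to actin in duplex TaqMan qPCR; cells exposed to compound for 24 h before lysis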
Bmi1 derepress – confirmation of esBAF inhibitors: Bmi1 de-repression in mouse ESCs; AID 743180; mouse ESE14 ES cells, Bmi1 mRNA qPCR fold; stronger effect = higher value; fold change at 33 µM; 550 tested, under 10 active; shares compounds with esBAF inh;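 active means Bmi1 expression fold change above 6 at either tested concentration, seen in replicate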
A549 cytotox – cytotoxicity in A549 cells; shares compounds with esBAF inh; plate reader; cell viability change % (negative = cytotoxic), % at 25 µM, hits read low; 550 tested, under 10 active; AID 743188; call rule not given here
HepG2 tox SP – cytotoxicity in HepG2 cells | shares compounds with esBAF inh | plate reader; stronger effect = lower value | activity change, negative = inhibition, % at 25 µM | hit rate 4% among 550 | AID 743189; in the data active means activity change below about -50%
HEK293 tox SP – cytotoxicity in HEK293 cells; hit rate 3% among 550; activity change, negative = inhibition, % at 25 µM, hits read low; AID 743190; shares compounds with esBAF inh; plate reader; in the data active means activity change below about -38%, passing the limit was not always enough
* hit, by the source's call; ? = inconclusive; / = not tested or not shown.

SMILES | esBAF inh | SMARCA2 activ | ARFGAP1 inhibitor | ASAP1 inh | esBAF Ring1 qPCR | Fgf4 repress | Bmi1 derepress | A549 cytotox | HepG2 tox SP | HEK293 tox SP
O=C(O)c1ccc(-c2noc(-c3cccc(C(F)(F)F)c3)n2)cc1 | -2 | 2 | 4 | 4 | / | / | / | / | / | /
Nc1cc2c(cc1Cl)-c1ccccc1C2 | 108* | 2 | 1 | -1 | 0.86 | 0.82 | 1.6 | -3 | 15 | -4
Cn1c(-c2ncc(F)cc2F)cc2onc(-c3c(F)cccc3Cl)c2c1=O | 91* | 7 | 14 | 8 | 0.9 | ? | 1.4 | 3 | 0 | 1
Fc1ccccc1NC(=S)N1CCC(c2ccccc2)C1 (stereo not drawn) | 82* | 7 | -2 | -2 | 1.2 | 0.98 | 1.5 | -14 | 3 | -19
CO[C@@H]1CN(C)C(=O)c2ccc(NC(=O)c3cccc(Oc4ccccc4)c3)cc2OC[C@@H](C)NC[C@H]1C | 2 | / | / | / | / | / | / | / | / | /
COc1ccc(-c2ccc(-c3noc(-c4ccccc4F)n3)c(OC)n2)cc1 | -4 | 1 | -2 | 12 | / | / | / | / | / | /
CCN(C(=O)c1cccs1)c1nnc(-c2ccncc2)s1 | 58* | -2 | 12 | 8 | 1.2 | 0.97 | 0.9 | -4 | -24 | -9
O=C(COc1ccc(S(=O)(=O)N2CCCCC2)cc1Cl)N1CCCC1 | 2 | -1 | 4 | 15 | / | / | / | / | / | /
COc1cc(CNc2ccc(N3CCN(C(C)=O)CC3)cc2)ccc1OCc1ccc(F)cc1 | 58* | -1 | 3 | -1 | 2.2* | 1.3 | 2.3 | -5 | -23 | -29
COCC#Cc1cnc2c(c1)C(=O)N([C@H](C)CO)C[C@@H](C)[C@@H](CN(C)C(=O)c1cccc(F)c1)O2 | -6 | / | / | / | / | / | / | / | / | /
Cc1ccc(-c2nc3ccccc3[nH]2)cn1 | 63* | 2 | -2 | -5 | 0.9 | 1.4 | 1.4 | -30 | -38 | -28
CSCc1nc2sc(C(=O)Nc3nc(C)cs3)c(C)c2c(=O)[nH]1 | 60* | 4 | 18 | 13 | 1.2 | 1.1 | 1.3 | -3 | -19 | 2
Clc1ccc(-c2cnnc(-c3ccccn3)n2)cc1 | 83* | 5 | 0 | 0 | 1.2 | 1.3 | 2 | -23 | -31 | -21
N#Cc1c(/N=C/c2cccs2)sc2c1CCC2 | 105* | 3 | 2 | -2 | 1.1 | ? | 1.2 | -10 | -9 | -4
O=C(Nc1ccc(F)c(Cl)c1)c1cc(C2CCCN(C(=O)C3CC3)C2)on1 (stereo not drawn) | 77* | 0 | 8 | -1 | 1.4 | 0.98 | 2 | -7 | -5 | -7
Fc1ccc2cc(-c3ccsc3)ncc2c1 | 60* | 6 | 10 | -3 | 1.3 | 0.82 | 1.6 | 2 | -2 | -6
COc1ccc(S(=O)(=O)Nc2cccc3c2O[C@H](CN(C)Cc2ccc(C(=O)O)cc2)[C@H](C)CN([C@H](C)CO)C3=O)cc1 | -2 | / | / | / | / | / | / | / | / | /
COc1ccc(-c2cc(C(=O)Nc3ccc(C(N)=O)cc3)c3ccccc3n2)cc1 | 57* | 6 | 19 | 15 | 1.4 | ? | 1.6 | -5 | -6 | 1
N/C(=N\OC(=O)C12CC3CC(CC(C3)C1)C2)c1ccccc1 | -1 | -3 | 3 | -4 | / | / | / | / | / | /
CC1CCN(c2oc(-c3cccc4ccccc34)nc2C#N)CC1 | 67* | -2 | 11 | -2 | 0.97 | 0.95 | 1.5 | -1 | -53* | -19
c1ccc(OCc2nc(-c3ccncc3)no2)cc1 | ? | 5 | 6 | -10 | / | / | / | / | / | /
COc1cccc(/C=N/n2c(N)nc3ccccc32)c1OC | 73* | 3 | 22 | -6 | 1.6 | 1 | 2.3 | -4 | -13 | -9
Brc1ccccc1-c1nnc(-c2cccnc2)o1 | 66* | 1 | 3 | 4 | 1 | 1 | 1.7 | -5 | -29 | -3
O=C(CCc1nnc(C2(c3ccc(Cl)cc3)CCC2)o1)N1CCCC1 | 65* | 7 | -5 | 10 | 0.9 | 0.94 | 1.3 | -12 | -12 | -18
CCCCCCCNC(=O)C1(CC2CC(c3ccccc3)=NO2)CCN(C(=O)c2ccccc2)CC1 (stereo not drawn) | 11 | 1 | -8 | -5 | / | / | / | / | / | /
SMILES | esBAF inh | SMARCA2 activ | ARFGAP1 inhibitor | ASAP1 inh | esBAF Ring1 qPCR | Fgf4 repress | Bmi1 derepress | A549 cytotox | HepG2 tox SP | HEK293 tox SP
O=C(Nc1ccc2c(c1)OCO2)c1cnc(Cl)c(Cl)c1 | 54* | 5 | -6 | 2 | 0.97 | 1.1 | 1 | 5 | -9 | -2
Cc1ccc(C(=O)Cc2nc3ccccc3[nH]2)cc1 | 38 | 5 | 9 | -8 | / | / | / | / | / | /
O=C(Nc1cccc(F)c1)N1C[C@H]2[C@@H](c3ccccc31)[C@@H](CO)N2C(=O)Cc1ccccc1 | 4 | / | / | / | / | / | / | / | / | /
Cc1ccc2c(CN(C)Cc3cccc(F)c3)cc(=O)oc2c1 | 90* | 3 | 2 | -4 | 0.97 | ? | 1.6 | 4 | -6 | -11
C=CCNc1nc2cc(-c3ccccc3OC)sc2c(=O)n1C | 59* | 4 | -6 | 24 | 1.1 | 1 | 2.1 | -11 | -24 | -5
COCC(=O)N1[C@@H]2CN(C(=O)Nc3ccccc3Cl)c3ccccc3[C@@H]2[C@@H]1CO | 3 | / | / | / | / | / | / | / | / | /
Cc1nccc(-c2ccc3c(c2)OCO3)n1 | / | 1 | -8 | -7 | / | / | / | / | / | /
Cc1n[nH]c(=S)n1/N=C/c1ccc(OCc2ccc(Cl)cc2)cc1 | -10 | 0 | 11 | 3 | / | / | / | / | / | /
COc1ccccc1C=Cc1ccnc2ccccc12 | 82* | -1 | -2 | -1 | 1.1 | 0.49* | 11* | -8 | 34 | -37
O=C(Nc1ccc(F)c(Cl)c1)c1ccc2c(=O)n3c(nc2c1)CCCCC3 | 12 | 0 | -1 | -2 | / | / | / | / | / | /
COc1cc(/C=C/c2ccc(O)cc2)cc(OC)c1 | 61* | 3 | 20 | 16 | 0.95 | 0.97 | 2 | -4 | -35 | 2
CCCCC(=O)Nc1nc2ccc3nc(C)sc3c2s1 | 15 | -1 | -1 | 16 | / | / | / | / | / | /
O=C1CSC(=S)N1N=Cc1cccc(OCc2ccccc2)c1 | 27 | -1 | -2 | 7 | / | / | / | / | / | /
O=C(NCC1CCCO1)c1ccc2nc(N3CCCCC3)sc2c1 (stereo not drawn) | 38 | 3 | -13 | 10 | / | / | / | / | / | /
CC1CCN(C(=O)c2ccc(N3C(=O)c4ccccc4C3=O)cc2)CC1 | -3 | -2 | 0 | -6 | / | / | / | / | / | /
Cc1ccc(NC(=O)C2CC3CCC2C3)c(Br)c1 (stereo not drawn) | 73* | 3 | -15 | 10 | 1 | 1 | 2 | -10 | -18 | -11
